Each structure is given as a SMILES string. Read-outs that look alike come from different tables or passages of the source.

Test [1] relates to HMLER-shEcad cells. The experiment in a line: MTT cytotoxicity assay, breast CSC-enriched cells. Type of test: cell-based. The following applies: read-out: HMLER-shEcad IC50/nM.
The test system of test [2] is HMLER cells. The experiment in a line: MTT cytotoxicity assay, bulk breast cancer cells. The test is classed as cell-based. The following applies: read-out: HMLER IC50/nM.
Test [3] concerns MCF10A spheroids. The experiment in a line: Non-tumorigenic spheroid viability. The following applies: Homo sapiens, MCF-10A, read-out: IC50, MCF10A spheroid viability. Type of test: cell-based.
Test [4] deals with HMLER-shEcad mammospheres. The experiment in a line: Mammosphere formation inhibition. Type of test: cell-based. The following applies: IC20 value for 5 days. The gist of the method:
(§1)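 HMLER-shEcad or MCF10A cells were grown as mammospheres/spheroids with test compound at its IC20 for 5 days. Spheres were assessed by inverted microscope with bright-field imaging (×20), and formation was quantified against untreated cells. SD, Student t-test.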

In test [5] the test system is HMLER-shEcad cells. The following applies: read-out: HMLER-shEcad IC50/nM; 72 h incubation; cited from earlier work.
The test system of test [6] is MCF10A spheroids. In words: Non-tumorigenic spheroid formation inhibition. The test is classed as cell-based. The following applies: IC20 value for 5 days. In outline:
as §1

For test [7], the system named is HMLER-shEcad mammospheres. The following applies: cited from earlier work.
Where [8] appears, read: 72 h incubation, mean of three independent experiments ± SD.

As to `Cc1cnc2c(ccc3c(C)c(C)cnc32)c1C` [3,4,7,8-Tetramethyl-1,10-phenanthroline], the IC50 stood at 720 ± 84 nM in test [1] (72 h) and 785 ± 10 nM in test [2] (72 h).
With `CC[C@@H](C(=O)[C@@H](C)[C@@H](O)[C@H](C)[C@@H]1O[C@@H]([C@@H](CC)C(=O)O)CC[C@@H]1C)[C@H]1O[C@]2(C=C[C@@H](O)[C@]3(CC[C@@](C)([C@H]4CC[C@](O)(CC)[C@H](C)O4)O3)O2)[C@H](C)C[C@@H]1C` [Salinomycin], the values for the IC50 in test [3] and in test [5] were 14.9 ± 0.5 µM and 4200 ± 400 nM, respectively. Moreover, in test [4], the “decrease in number of HMLER-shEcad mammospheres formed compared to the untreated control” value is 53%. Also, the “decrease in number of MCF10A spheroids formed” value in test [6] worked out at 40%.
Take `N.N.[Cl][Pt][Cl]` [Cisplatin]: the IC50 was found to be 5640 ± 304 nM in test [1] (setting [8]) and 2565 ± 21 nM in test [2] (setting [8]).
The like results for `Cc1cnc2c(ccc3c(C)c(C)cnc32)c1C.[Cl][Mn][Cl]` [Mn(3,4,7,8-tetramethyl-1,10-phenanthroline)Cl2] were, in that order, 170 ± 14 nM and 163 ± 21 nM.
For `[Cl][Mn][Cl]` [MnCl2·4H2O], the IC50 in test [1] (setting [8]) is 7760 ± 318 nM.
As for `O=C(O)Cc1ccccc1Nc1c(Cl)cccc1Cl` [Diclofenac], the “effect on number or size of HMLER-shEcad mammospheres formed” value in test [7] is “does not significantly affect”.

These data come from paper PMC6764274 (Chemical Science, 2019).
